Results on two molecules are retold here after paper PMC2859091 (Journal of natural products, 2010).

The subject of test [1] is Candida albicans (ATCC 44506). The test can be described thus: Antimicrobial assay, C. albicans. In kind it is cell-based. The settings on record: at the concentrations tested.
Test [2] deals with NCI/ADR-Res (multi drug resistant ovarian cancer cell line). The test can be described thus: Cytotoxicity. In kind it is cell-based, human. Conditions: at a concentration of 5.2 µM.
For test [3], the system named is Pseudomonas aeruginosa (ATCC 27853). The test can be described thus: Antimicrobial assay, P. aeruginosa. In kind it is cell-based. Conditions: at the concentrations tested.
The next test concerns the target MCL-1 binding to Bak (Homo sapiens, UniProt Q07820). As to the kind of experiment: MCL-1 assay.
The test system of test [4] is DLD-1 human colorectal adenocarcinoma. As to the kind of experiment: Cytotoxicity. In kind it is cell-based. A digest of the protocol: (§1)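 Test compound assessed for effect on proliferation of human PANC-1 pancreatic carcinoma and DLD-1 colorectal adenocarcinoma cells, both lines obtained from ATCC. The procedure follows a previously described protocol. Each sample was assayed at least three times to derive the final value.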

In test [5] the test system is PANC-1 pancreatic carcinoma. The test can be described thus: Cytotoxicity. Format: cell-based, human. A digest of the protocol: as §1

Chain of MCL-1 binding to Bak (Q07820 whole entry): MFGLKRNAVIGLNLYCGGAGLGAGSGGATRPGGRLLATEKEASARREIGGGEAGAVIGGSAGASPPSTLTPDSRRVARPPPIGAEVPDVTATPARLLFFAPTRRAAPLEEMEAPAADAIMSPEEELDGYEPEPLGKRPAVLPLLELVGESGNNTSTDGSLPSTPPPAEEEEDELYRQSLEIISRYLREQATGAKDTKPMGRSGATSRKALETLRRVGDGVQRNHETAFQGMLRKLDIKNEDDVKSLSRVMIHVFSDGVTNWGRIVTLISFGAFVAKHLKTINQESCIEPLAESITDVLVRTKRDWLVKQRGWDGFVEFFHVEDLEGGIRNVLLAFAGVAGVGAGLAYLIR

For `CCC[C@@H](O)Cc1c(Br)c(O)c2c(=O)c3c(O)c(Br)c(O)c4c5c(O)c(Br)c(O)c6c(=O)c7c(O)c(Br)c(C[C@H](O)CCC)c8c1c2c(c34)c(c65)c78` [Gymnochrome F, 1,6,8,10,11,13-hexahydroxy-2,5,9,12-tetrabromo-3,4-(2-hydroxypentyl)-phenanthroperylene-7,14-quinone], in test [1], the “activity against Candida albicans” value was “did not show activity”. In addition, the “inhibitory activity against NCI/ADR-Res” value in test [2] was “did not show significant inhibitory activity”. Also, the “activity against Pseudomonas aeruginosa” value in test [3] is reported as “did not show activity”. Besides, at MCL-1 binding to Bak, the “inhibition of MCL-1 binding to Bak (in words)” value was “moderate inhibitor”. In addition, in test [4] (at a concentration of 5.2 µM), the “inhibitory activity against DLD-1” value is “did not show significant inhibitory activity”. Besides, in test [5] (at a concentration of 5.2 µM), the “inhibitory activity against PANC-1” value is on record as “did not show significant inhibitory activity”.
With `CCC[C@@H](O)Cc1c(Br)c(O)c2c(=O)c3c(O)cc(O)c4c5c(O)cc(O)c6c(=O)c7c(O)c(Br)c(C[C@H](C)O)c8c1c2c(c34)c(c65)c78` [Gymnochrome E, 1,6,8,10,11,13-hexahydroxy-2,5-dibromo-3-(2-hydroxypropyl)-4-(2-hydroxypentyl)-phenanthroperylene-7,14-quinone], the “activity against Candida albicans” value in test [1] is given as “did not show activity”. Also, the “activity against Pseudomonas aeruginosa” value in test [3] is “did not show activity”. Further, the “inhibitory activity against DLD-1” value in test [4] (at a concentration of 6.4 µM) was “did not show significant inhibitory activity”. In addition, the “inhibitory activity against PANC-1” value in test [5] (at a concentration of 6.4 µM) is “did not show significant inhibitory activity”.
